Results: ChEMBL document CHEMBL3808334, “Synthesis and in vitro evaluation of novel triazine analogues as anticancer agents and their interaction studies with bovine serum albumin” (Eur J Med Chem, 2016)

How the values were obtained:
Format in all cases: functional
[1] = test system: U-251; test: Growth inhibition of human U251 cells assessed as cell growth at 10^-8 M incubated for 48 hrs by sulforhodamine B assay; conditions: U-251, 48 h, read-out: Activity
[2] = Growth inhibition of human OVCAR5 cells incubated for 48 hrs by sulforhodamine B assay; conditions: OVCAR-5, 48 h
Summary of the method: (§1)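 Cells were plated at 5,000–40,000 per well according to doubling time and preincubated 24 h at 37 °C in 5% CO2; time-zero plates were then TCA-fixed. Five concentrations (10-fold or ½-log dilutions, DMSO stock) were incubated 48 h. Cells were TCA-fixed, stained with 0.4% SRB and read at 515 nm. GI50 was taken where [(Ti−Tz)/(C−Tz)]×100 = 50.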

[3] = test system: SN12C; test: Growth inhibition of human SN12C cells incubated for 48 hrs by sulforhodamine B assay; summary of the method: as §1
[4] = Growth inhibition of human SNB75 cells assessed as cell growth at 10 uM incubated for 48 hrs by sulforhodamine B assay; conditions: SNB-75, 48 h, read-out: Activity
[5] = Growth inhibition of human LOXIMVI cells assessed as cell growth at 10 uM incubated for 48 hrs by sulforhodamine B assay; conditions: LOX IMVI, read-out: Activity
[6] = Growth inhibition of human COLO205 cells assessed as cell growth at 10^-4 M incubated for 48 hrs by sulforhodamine B assay; conditions: COLO 205, 48 h, read-out: Activity
Summary of the method: (§2)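 Cells seeded at 5,000–40,000/well according to doubling time and preincubated 24 h at 37 °C, 5% CO2. Time-zero plates were TCA-fixed. DMSO concentrate was diluted in medium with 50 µg/ml gentamicin to give five concentrations (10-fold or ½ log steps), then exposed 48 h. Cells were TCA-fixed, stained with 0.4% SRB and read at 515 nm. Percent growth was taken against time-zero and control; GI50, TGI and LC50 derived.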

[7] = test system: MDA-MB-435; test: Growth inhibition of human MDA-MB-435 cells assessed as cell growth at 10 uM incubated for 48 hrs by sulforhodamine B assay; conditions: MDA-MB-435, 48 h, read-out: Activity
[8] = test system: SK-MEL-28; test: Growth inhibition of human SK-MEL-28 cells assessed as cell growth at 10^-5 M incubated for 48 hrs by sulforhodamine B assay; conditions: SK-MEL-28, 48 h, read-out: Activity
[9] = Growth inhibition of human RPMI8226 cells assessed as cell growth at 10^-7 M incubated for 48 hrs by sulforhodamine B assay; conditions: RPMI-8226, 48 h, read-out: Activity
[10] = test system: K562; test: Growth inhibition of human K562 cells assessed as cell growth at 10^-8 M incubated for 48 hrs by sulforhodamine B assay; conditions: K562, 48 h, read-out: Activity
[11] = Growth inhibition of human SNB19 cells assessed as cell growth at 10^-4 M incubated for 48 hrs by sulforhodamine B assay; conditions: SNB-19, 48 h, read-out: Activity
[12] = test system: NCI-H460; test: Growth inhibition of human NCI-H460 cells assessed as cell growth at 10^-6 M incubated for 48 hrs by sulforhodamine B assay; conditions: NCI-H460, 48 h, read-out: Activity
[13] = Growth inhibition of human BT549 cells assessed as cell growth at 10^-5 M incubated for 48 hrs by sulforhodamine B assay; conditions: BT-549, 48 h, read-out: Activity
Summary of the method: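 Five-dose assay: five concentrations from 10-fold or ½-log serial dilutions. Cells are plated at 5,000–40,000 per well according to doubling time, grown 24 h, then exposed 48 h at 37 °C, 5% CO₂. Fixed with cold 50% TCA (final addition) for 60 min at 4 °C and stained with 0.4% SRB in 1% acetic acid. Bound dye is solubilized in 10 mM Tris base and read at 515 nm. GI₅₀ is where [(Ti−Tz)/(C−Tz)]×100 = 50, with a time-zero plate as Tz.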

[14] = Growth inhibition of human Caki1 cells assessed as cell growth at 10^-7 M incubated for 48 hrs by sulforhodamine B assay; conditions: CAKI-1, 48 h, read-out: Activity; summary of the method: as §2
[15] = Growth inhibition of human Caki1 cells assessed as cell growth at 10^-5 M incubated for 48 hrs by sulforhodamine B assay; conditions: CAKI-1, 48 h, read-out: Activity; summary of the method: as §2
[16] = Growth inhibition of human colon cancer cells incubated for 48 hrs by sulforhodamine B assay; conditions: Cancer cell lines; for CC50: read-out: LC50 (the source's name)
[17] = test system: NCI-H226; test: Growth inhibition of human NCI-H226 cells assessed as cell growth at 10 uM incubated for 48 hrs by sulforhodamine B assay; conditions: NCI-H226, 48 h, read-out: Activity
[18] = test system: SK-MEL-5; test: Growth inhibition of human SK-MEL-5 cells incubated for 48 hrs by sulforhodamine B assay; conditions: SK-MEL-5, 48 h; summary of the method: as §1
[19] = test system: CCRF-CEM; test: Growth inhibition of human CCRF-CEM cells assessed as cell growth at 10^-8 M incubated for 48 hrs by sulforhodamine B assay; conditions: read-out: Activity
Summary of the method: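 Leukemia line in the five-dose format: five concentrations from 10-fold or ½-log serial dilutions. Plated at 5,000–40,000 cells per well, preincubated 24 h, then compound added for 48 h at 37 °C, 5% CO₂. Sulforhodamine B absorbance read at 515 nm. Growth is computed against time-zero (Tz) and control (C) readings; GI₅₀ is where [(Ti−Tz)/(C−Tz)]×100 = 50.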

[20] = test system: NCI-H23; test: Growth inhibition of human NCI-H23 cells assessed as cell growth at 10^-7 M incubated for 48 hrs by sulforhodamine B assay; conditions: NCI-H23, 48 h, read-out: Activity
[21] = test system: NCI-H460; test: Growth inhibition of human NCI-H460 cells assessed as cell growth at 10^-4 M incubated for 48 hrs by sulforhodamine B assay; conditions: NCI-H460, 48 h, read-out: Activity
[22] = test system: SK-MEL-28; test: Growth inhibition of human SK-MEL-28 cells assessed as cell growth at 10^-8 M incubated for 48 hrs by sulforhodamine B assay; conditions: SK-MEL-28, 48 h, read-out: Activity
[23] = Growth inhibition of human DU145 cells assessed as cell growth at 10^-8 M incubated for 48 hrs by sulforhodamine B assay; conditions: DU-145, 48 h, read-out: Activity; summary of the method: as §2
[24] = test system: MDA-MB-468; test: Growth inhibition of human MDA-MB-468 cells assessed as cell growth at 10^-8 M incubated for 48 hrs by sulforhodamine B assay; conditions: MDA-MB-468, 48 h, read-out: Activity
[25] = read-out: LC50 (the source's name)
[26] = read-out: pLC50 (the source's name) (converted)

Clc1ccc(-c2nc(Nc3ccc(-c4nc5ccccc5[nH]4)cc3)nc(N3CCOCC3)n2)cc1
growth at 0.01 µM [1]: 99%
GI50 ([2]; read-out: GI50): 0.505 µM
TGI ([2]; read-out: TGI): 1.94 µM
GI50 ([2]; read-out: pGI50 (converted)): 0.501 µM
TGI ([2]; read-out: pTGI (converted)): 1.95 µM
GI50 ([3]; read-out: GI50): 0.851 µM
TGI ([3]; read-out: TGI): 2.39 µM
GI50 ([3]; read-out: pGI50 (converted)): 0.851 µM
TGI ([3]; read-out: pTGI (converted)): 2.4 µM
growth at 10 µM [4]: -92.6%
growth at 10 µM [5]: -93%
growth at 100 µM [6]: -44%
growth at 10 µM [7]: -86.1%
growth at 10 µM [8]: -81%
growth at 0.1 µM [9]: 99%
growth at 0.01 µM [10]: 96%
growth at 100 µM [11]: 1%
growth at 1 µM [12]: -45%
growth at 10 µM [13]: -66%
growth at 0.1 µM [14]: 93%
growth at 10 µM [15]: -99%
GI50 [16]: 0.26 µM
TGI [16]: 0.69 µM
CC50 [16]: 2.75 µM
growth at 10 µM [17]: -64.5%
GI50 ([18]; read-out: GI50): 1.69 µM
CC50 [18, 25]: 5.79 µM
TGI ([18]; read-out: TGI): 3.13 µM
GI50 ([18]; read-out: pGI50 (converted)): 1.7 µM
CC50 [18, 26]: 5.75 µM
TGI ([18]; read-out: pTGI (converted)): 3.16 µM
growth at 0.01 µM [19]: 98%
growth at 0.1 µM [20]: 92%
growth at 100 µM [21]: -33%
growth at 0.01 µM [22]: 105%
growth at 0.01 µM [23]: 101%
growth at 0.01 µM [24]: 99%

c1ccc2[nH]c(-c3ccc(Nc4nc(N5CCCCC5)nc(N5CCOCC5)n4)cc3)nc2c1
growth at 0.01 µM [1]: 99%
GI50 ([2]; read-out: GI50): 4.06 µM
CC50 [2, 25]: > 100 µM
TGI ([2]; read-out: TGI): 29.3 µM
GI50 ([2]; read-out: pGI50 (converted)): 4.07 µM
CC50 [2, 26]: > 100 µM
TGI ([2]; read-out: pTGI (converted)): 29.5 µM
LC50 (50% lethal concentration) [3]: > 100 µM
GI50 ([3]; read-out: GI50): 5.4 µM
TGI ([3]; read-out: TGI): 53.2 µM
GI50 ([3]; read-out: pGI50 (converted)): 5.37 µM
CC50 [3, 26]: > 100 µM
TGI ([3]; read-out: pTGI (converted)): 53.7 µM
growth at 10 µM [4]: -0.68%
growth at 10 µM [5]: -77.1%
growth at 100 µM [6]: -69%
growth at 10 µM [7]: -27.3%
growth at 10 µM [8]: -57%
growth at 0.1 µM [9]: 95%
growth at 0.01 µM [10]: 103%
growth at 100 µM [11]: -1%
growth at 1 µM [12]: 98%
growth at 10 µM [13]: -35%
growth at 0.1 µM [14]: 86%
growth at 10 µM [15]: -55%
GI50 [16]: 2.43 µM
TGI [16]: 5.52 µM
CC50 [16]: 30.2 µM
growth at 10 µM [17]: 32.7%
GI50 ([18]; read-out: GI50): 1.78 µM
CC50 [18, 25]: 6.11 µM
TGI ([18]; read-out: TGI): 3.3 µM
GI50 ([18]; read-out: pGI50 (converted)): 1.78 µM
CC50 [18, 26]: 6.17 µM
TGI ([18]; read-out: pTGI (converted)): 3.31 µM
growth at 0.01 µM [19]: 99%
growth at 0.1 µM [20]: 93%
growth at 100 µM [21]: -45%
growth at 0.01 µM [22]: 100%
growth at 0.01 µM [23]: 102%
growth at 0.01 µM [24]: 104%
